Drug metabolism and Vmax data for one compound are collected here from ChEMBL document CHEMBL3526015, “Metabolism of the c-Fos/activator protein-1 inhibitor T-5224 by multiple human UDP-glucuronosyltransferase isoforms” (Drug Metab Dispos, 2011).

Each structure is given as a SMILES string.

Assay type in all cases: ADME
In data set [1] the target is T1, UDP-glucuronosyltransferase 1A1 (Homo sapiens, UniProt P22309).
T1 sequence (P22309 whole entry): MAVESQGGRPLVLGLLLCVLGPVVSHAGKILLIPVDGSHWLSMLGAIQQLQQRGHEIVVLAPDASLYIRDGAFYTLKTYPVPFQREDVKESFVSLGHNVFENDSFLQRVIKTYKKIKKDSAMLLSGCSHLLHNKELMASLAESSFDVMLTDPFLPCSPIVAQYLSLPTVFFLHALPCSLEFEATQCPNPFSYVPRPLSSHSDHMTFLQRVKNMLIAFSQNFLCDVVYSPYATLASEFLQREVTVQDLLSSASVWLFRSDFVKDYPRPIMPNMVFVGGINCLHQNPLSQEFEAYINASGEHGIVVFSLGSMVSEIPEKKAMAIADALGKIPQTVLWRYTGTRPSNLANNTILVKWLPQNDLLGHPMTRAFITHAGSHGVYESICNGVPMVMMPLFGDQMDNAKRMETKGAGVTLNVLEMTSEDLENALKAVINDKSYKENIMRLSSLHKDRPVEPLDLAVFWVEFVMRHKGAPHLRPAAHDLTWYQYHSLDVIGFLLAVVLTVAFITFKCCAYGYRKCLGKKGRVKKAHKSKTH
Nature of the data set: Drug metabolism assessed as human UGT1A1-mediated T-5224 acyl O-glucuronide formation at 10 uM […] in presence of beta-estradiol by HPLC method. Conditions: recombinant enzyme. The method in brief: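 Pooled human liver microsomes or recombinant UGT1A1 were incubated with 10 μM T-5224, 2 mM UDPGA and β-estradiol at 0–500 μM (2% DMSO), in Tris-HCl/MgCl2/alamethicin buffer. Incubation was 10 min (liver microsomes) or 60 min (UGT1A1) at 37°C. G2/G3 were read by HPLC at 290 nm, as mean ± SD, n = 3.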

The subject of data set [2] is Liver microsome. Nature of the data set: Drug metabolism in pooled human liver microsomes assessed as T-5224 acyl O-glucuronide formation in presence of UDPGA by LC-MS/MS method.
For data set [3], the system named is Liver microsome. Nature of the data set: Drug metabolism in human liver microsomes assessed as T-5224 acyl O-glucuronide formation per mg protein after 10 to 60 mins by HPLC method. The method in brief:
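Pooled liver microsomes (0.5 mg/mL) were incubated 10 min. Pooled intestinal microsomes (0.25 mg/mL) ran 10 min at T-5224 10–50 μM and 20 min at 1–5 μM. Buffer was 50 mM Tris-HCl pH 7.5 with 8 mM MgCl2, alamethicin and 2 mM UDPGA, at 37°C, in triplicate. Glucuronides G2/G3 were read by HPLC at 290 nm and fitted for Vmax/Km.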

A further data set concerns the target T2, Cytochrome P450 2A6 (Homo sapiens, UniProt P11509).
T2 sequence (P11509 whole entry): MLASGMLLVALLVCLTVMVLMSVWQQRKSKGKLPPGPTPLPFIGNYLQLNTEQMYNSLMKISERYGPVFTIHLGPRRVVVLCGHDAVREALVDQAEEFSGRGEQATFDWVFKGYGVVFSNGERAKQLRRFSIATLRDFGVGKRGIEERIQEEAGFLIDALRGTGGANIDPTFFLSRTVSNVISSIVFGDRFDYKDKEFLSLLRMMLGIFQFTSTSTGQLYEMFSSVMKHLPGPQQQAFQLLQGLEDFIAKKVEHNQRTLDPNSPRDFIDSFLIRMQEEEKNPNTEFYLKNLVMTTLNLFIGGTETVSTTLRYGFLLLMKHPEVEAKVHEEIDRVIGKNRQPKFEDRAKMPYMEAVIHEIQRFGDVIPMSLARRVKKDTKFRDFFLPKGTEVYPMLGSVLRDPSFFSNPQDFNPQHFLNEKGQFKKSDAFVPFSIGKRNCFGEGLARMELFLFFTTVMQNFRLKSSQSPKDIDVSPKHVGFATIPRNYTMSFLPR
Briefly: Drug metabolism assessed as human CYP2A6-mediated metabolite formation at 2 uM after 30 mins by HPLC method. Conditions: recombinant enzyme, 0.5 h. The method in brief:
(§1)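 Each recombinant human P450 was used at 50 pmol/mL with an NADPH-generating system and 2 μM 14C-T-5224 (0.5% DMSO final). Buffer was 100 mM Tris-HCl pH 7.5, except 100 mM potassium phosphate pH 7.4 for CYP2A6 and CYP2C9*1. Incubation ran 30 min at 37°C and was stopped with acetonitrile/methanol. Radioactive metabolite peaks were detected by C18 HPLC.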

In a further data set the target is T3, Cytochrome P450 2B6 (Homo sapiens, UniProt P20813).
T3 sequence (P20813 whole entry): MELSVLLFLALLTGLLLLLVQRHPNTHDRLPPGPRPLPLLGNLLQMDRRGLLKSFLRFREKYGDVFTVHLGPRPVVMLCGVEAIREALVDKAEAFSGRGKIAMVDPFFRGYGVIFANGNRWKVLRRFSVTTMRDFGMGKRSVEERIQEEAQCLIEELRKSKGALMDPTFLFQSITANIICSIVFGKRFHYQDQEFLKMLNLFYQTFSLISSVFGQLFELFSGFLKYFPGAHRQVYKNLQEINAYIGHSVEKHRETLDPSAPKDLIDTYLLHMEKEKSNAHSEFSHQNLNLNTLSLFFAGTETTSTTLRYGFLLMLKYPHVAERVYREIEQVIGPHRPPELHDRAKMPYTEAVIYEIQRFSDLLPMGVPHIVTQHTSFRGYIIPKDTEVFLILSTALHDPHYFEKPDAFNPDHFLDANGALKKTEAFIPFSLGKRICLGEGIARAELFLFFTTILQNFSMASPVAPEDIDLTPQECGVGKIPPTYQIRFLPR
Briefly: Drug metabolism assessed as human CYP2B6-mediated metabolite formation at 2 uM after 30 mins by HPLC method. Conditions: recombinant enzyme, 0.5 h. An outline of the steps: as §1

Data set [4] is described as follows: Drug metabolism assessed as human CYP2C9*1-mediated metabolite formation at 2 uM after 30 mins by HPLC method. Conditions: 0.5 h. An outline of the steps: as §1
For a further data set, the target named is Cytochrome P450 2C19 (Homo sapiens, UniProt P33261). Briefly: Drug metabolism assessed as human CYP2C19-mediated metabolite formation at 2 uM after 30 mins by HPLC method. Conditions: recombinant enzyme, 0.5 h. An outline of the steps:
as §1

The target in a further data set is Cytochrome P450 2E1 (Homo sapiens, UniProt P05181). Briefly: Drug metabolism assessed as human CYP2E1-mediated metabolite formation at 2 uM after 30 mins by HPLC method. Conditions: recombinant enzyme, 0.5 h. An outline of the steps: as §1
Sequence of Cytochrome P450 2E1 (P05181 whole entry): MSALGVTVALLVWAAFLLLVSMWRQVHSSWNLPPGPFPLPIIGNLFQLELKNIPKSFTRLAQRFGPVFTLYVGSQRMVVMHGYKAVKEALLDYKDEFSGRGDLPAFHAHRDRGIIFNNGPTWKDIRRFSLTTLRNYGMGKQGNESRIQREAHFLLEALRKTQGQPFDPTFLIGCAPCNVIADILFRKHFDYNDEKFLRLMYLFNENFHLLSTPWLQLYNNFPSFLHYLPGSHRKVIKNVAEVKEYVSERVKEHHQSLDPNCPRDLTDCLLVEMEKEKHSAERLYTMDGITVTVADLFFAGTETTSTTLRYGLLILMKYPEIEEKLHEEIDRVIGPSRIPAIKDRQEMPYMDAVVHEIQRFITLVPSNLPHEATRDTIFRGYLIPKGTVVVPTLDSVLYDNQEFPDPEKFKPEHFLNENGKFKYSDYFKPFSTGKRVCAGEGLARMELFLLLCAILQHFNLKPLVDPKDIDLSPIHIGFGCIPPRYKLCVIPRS
Another data set has as its target Cytochrome P450 3A4 (Homo sapiens, UniProt P08684). Briefly: Drug metabolism assessed as human CYP3A4-mediated metabolite formation at 2 uM after 30 mins by HPLC method. Conditions: recombinant enzyme, 0.5 h. The method in brief:
as §1

Sequence of Cytochrome P450 3A4 (P08684 whole entry): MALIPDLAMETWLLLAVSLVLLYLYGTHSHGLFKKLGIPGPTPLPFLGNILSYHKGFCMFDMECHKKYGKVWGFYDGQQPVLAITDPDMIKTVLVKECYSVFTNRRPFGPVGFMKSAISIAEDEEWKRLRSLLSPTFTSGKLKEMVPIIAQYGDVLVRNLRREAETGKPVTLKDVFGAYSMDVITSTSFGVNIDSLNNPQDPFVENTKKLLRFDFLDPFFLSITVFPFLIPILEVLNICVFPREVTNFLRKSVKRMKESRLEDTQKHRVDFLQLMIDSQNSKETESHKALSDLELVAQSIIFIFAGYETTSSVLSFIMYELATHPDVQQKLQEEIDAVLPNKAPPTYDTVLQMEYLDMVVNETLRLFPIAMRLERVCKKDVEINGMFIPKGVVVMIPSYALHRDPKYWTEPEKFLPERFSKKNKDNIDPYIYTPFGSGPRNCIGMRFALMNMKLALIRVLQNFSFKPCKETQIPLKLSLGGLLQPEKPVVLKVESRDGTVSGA
Sequence of Cytochrome P450 2C19 (P33261 whole entry): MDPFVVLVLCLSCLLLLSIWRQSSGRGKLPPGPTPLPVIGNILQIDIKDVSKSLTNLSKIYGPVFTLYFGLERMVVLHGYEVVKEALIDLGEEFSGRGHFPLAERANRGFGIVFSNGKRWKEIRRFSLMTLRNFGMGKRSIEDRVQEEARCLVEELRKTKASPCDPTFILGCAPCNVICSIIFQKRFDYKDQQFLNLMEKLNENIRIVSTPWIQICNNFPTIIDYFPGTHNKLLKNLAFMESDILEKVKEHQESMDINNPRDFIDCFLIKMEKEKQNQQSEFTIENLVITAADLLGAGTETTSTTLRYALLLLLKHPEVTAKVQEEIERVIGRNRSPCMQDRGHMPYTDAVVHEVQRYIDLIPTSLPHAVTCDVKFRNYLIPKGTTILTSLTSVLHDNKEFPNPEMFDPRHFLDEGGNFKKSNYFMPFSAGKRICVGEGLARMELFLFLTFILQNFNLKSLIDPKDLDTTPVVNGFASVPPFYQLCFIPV

Turning to `O=C(O)CCc1cc(C(=O)c2ccc(OC3CCCC3)cc2O)ccc1OCc1ccc2c(O)noc2c1`, the Drug metabolism entry in data set [1] is listed as “metabolite_not_detected”; in the data set on Liver microsome [2] it was “metabolite_detected”; on Cytochrome P450 2A6 it was “metabolite_not_detected”; on Cytochrome P450 2B6 it was “metabolite_not_detected”; in data set [4], “metabolite_not_detected”; on Cytochrome P450 2C19, “metabolite_not_detected”. For the same compound, the Drug metabolism entry on Cytochrome P450 2E1 and on Cytochrome P450 3A4 was “metabolite_not_detected” throughout. The maximal velocity (Vmax) in the data set with Liver microsome [3] came to 217 pmol/min.
